Our source for the IC50, inhibition of growth and inhibition in vivo values is ChEMBL document CHEMBL2311276, “Synthesis of amidine and bis amidine derivatives and their evaluation for anti-inflammatory and anticancer activity” (Eur J Med Chem, 2013).

One experiment relates to COS-1. Description: Cytotoxicity against african green monkey COS1 cells after 24 hrs by MTT assay. It counts as cell-based. The conditions noted are these: Chlorocebus aethiops, COS-1, 24 h. (Formazan colour is commonly taken as a measure of viable cells.)
Experiment [1] has as its system PA-1. Description: Cytotoxicity against human PA1 cells after 24 hrs by MTT assay. Type of experiment: functional, cell-based. Conditions: PA-1, 24 h. Summed up: (§1)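 Cell lines came from NCCS Pune and were grown in RPMI-1640 with 2 mM glutamine, pH 7.4. Cells were seeded at 5 × 10³ per well and exposed to serial dilutions in DMSO for 24 h, with 0.1% final DMSO as vehicle control. MTT (5 mg/ml) was added for 4 h at 37 °C. Formazan was dissolved in DMSO plus Sorensen glycine buffer (pH 10.5) and read at 570 nm. IC50 came from % inhibition versus vehicle; triplicate, mean ± SD of three experiments.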

The test system of experiment [2] is HepG2. Description: Cytotoxicity against human HepG2 cells after 24 hrs by MTT assay. Conditions: HepG2, 24 h. Type of experiment: functional, cell-based. Summed up:
as §1

For experiment [3], the system named is NCI-H522. Description: Cytotoxicity against human NCI-H522 cells after 24 hrs by MTT assay. It counts as functional, cell-based. The conditions noted are these: NCI-H522, 24 h. Summed up: as §1
Experiment [4] relates to HCT-15. Description: Cytotoxicity against human HCT15 cells after 24 hrs by MTT assay. Conditions: HCT-15, 24 h. It counts as functional, cell-based. Summed up: as §1
Experiment [5] relates to HCT-15. Description: Cytotoxicity against human HCT15 cells assessed as growth inhibition at 1 x 10 '-5 M after 24 hrs by MTT assay. It counts as functional. Conditions: HCT-15, 24 h, read-out: GI. Put shortly:
(§2)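 MTT screen at a single concentration of 1 × 10⁻⁵ M, 24 h exposure. Seeding was 5 × 10³ cells/well in RPMI-1640 with 2 mM glutamine. Vehicle was 0.1% final DMSO. MTT was added for 4 h at 37 °C, formazan dissolved in DMSO/glycine buffer (pH 10.5), and A570 read. Percent growth inhibition was calculated against vehicle-treated cells; triplicate, mean of three independent experiments.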

Experiment [6] has as its system T47D. Description: Cytotoxicity against human T47D cells after 24 hrs by MTT assay. Type of experiment: functional, cell-based. Put shortly:
as §1

Experiment [7] deals with HepG2. Description: Cytotoxicity against human HepG2 cells assessed as growth inhibition at 1 x 10 '-5 M after 24 hrs by MTT assay. Type of experiment: functional. The conditions noted are these: HepG2, 24 h, read-out: GI. Put shortly:
as §2

Experiment [8] has as its system PA-1. Description: Cytotoxicity against human PA1 cells assessed as growth inhibition at 1 x 10 '-5 M after 24 hrs by MTT assay. It counts as functional. The conditions noted are these: PA-1, 24 h, read-out: GI. Put shortly: as §2
The subject of experiment [9] is NCI-H522. Description: Cytotoxicity against human NCI-H522 cells assessed as growth inhibition at 1 x 10 '-5 M after 24 hrs by MTT assay. Conditions: NCI-H522, 24 h, read-out: GI. It counts as functional. Summed up:
as §2

Experiment [10] deals with T47D. Description: Cytotoxicity against human T47D cells assessed as growth inhibition at 1 x 10 '-5 M after 24 hrs by MTT assay. The conditions noted are these: read-out: GI. It counts as functional. Summed up:
as §2

For another experiment, the system named is Rattus norvegicus. Description: Antiinflammatory activity in Charles Foster albino rat assessed as inhibition of carrageenan-induced paw edema at 50 mg/kg, po administered 30 mins before carrageenan challenge measured after 1 to 3 hrs by plethysmometer analysis. Type of experiment: functional. Put shortly: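 Rats of both sexes (120–160 g; pregnant females excluded), five per group, were dosed orally at 50 mg/kg. After 30 min, 0.20 mL of freshly prepared 1% carrageenan in 0.9% NaCl was injected into the plantar aponeurosis of the hind paw. Paw volume was read by water plethysmometer before and 1–3 h later. Percent inhibition was taken against a carrageenan-only control group of five rats.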
A general note: The carrageenan paw model is a standard test of acute inflammation.

The structures appear in SMILES notation.

As to `N=C(Nc1ccc(-c2ccc(NC(=N)c3cnccn3)cc2)cc1)c1cnccn1`, the IC50 (in general, the concentration at which inhibition is half-maximal) with COS-1 amounted to 100 µM; with PA-1 [1], 17.1 µM; in the experiment on HepG2 [2] it was 20.3 µM; in the experiment on NCI-H522 [3] it was 14.1 µM; in the experiment with HCT-15 [4], 11.9 µM; in the experiment on T47D [6], 62.4 µM. Besides, the inhibition of growth at 10 µM in the experiment on HCT-15 [5] came out at 45%; with HepG2 [7] it was 37%; in the experiment on PA-1 [8], 43%; with NCI-H522 [9], 43%; in the experiment with T47D [10] it was 14%. The inhibition in vivo (in general, the drop in the measured response relative to a control, in per cent) at 50 mg/kg with Rattus norvegicus was 31%.
As for `N=C(Nc1ccc(-c2ccc(NC(=N)c3ccncc3)cc2)cc1)c1ccncc1`, the IC50 with COS-1 worked out at 50 µM; with PA-1 [1] it was 42.5 µM; in the experiment on HepG2 [2], 11.9 µM; in the experiment on NCI-H522 [3], 13.4 µM; with HCT-15 [4], 124 µM; with T47D [6], 34.1 µM. Further, the inhibition of growth at 10 µM was 3% in the experiment with HCT-15 [5]; 48% in the experiment with HepG2 [7]; 7% with PA-1 [8]; 36% in the experiment on NCI-H522 [9]; 12% in the experiment on T47D [10]. The inhibition in vivo at 50 mg/kg in the experiment on Rattus norvegicus stood at 15%.
